According to ChEMBL document CHEMBL4673174, “meta-Substituted benzenesulfonamide: a potent scaffold for the development of metallo-beta-lactamase ImiS inhibitors” (RSC Med Chem, 2020):
Values after ≈ are worked out from the molar mass of the structure shown. Active and inactive are the calls of the source. No cut-off for these calls is given here.

What was measured:
Bacteria [1] = assay: Inhibition of beta-lactamase ImiS (unknown origin) expressed in Escherichia coli BL21 (DE3) assessed as potentiation of meropenem induced antibacterial activity by measuring meropenem MIC at 64 ug/ml incubated for 16 hrs by CLSI broth microdilution method (reference value: 64 ug/ml); details: dose 64.0 µg/ml
[2] = Inhibition of bacterial ImiS expressed in Escherichia coli BL21 (DE3) using imipenem as substrate preincubated for 3 hrs with enzyme followed by substrate addition by spectrometry analysis; parameters: species or system Bacteria
Procedure, shortened: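 Purified ImiS preincubated 3 h with inhibitor (six concentrations, 0.01–20 μM; DMSO below 0.5%) in 30 mM Tris pH 7.0, 25 °C; imipenem 40 μM. Hydrolysis read at 300 nm, rates in triplicate. IC50 from linear fit of mean percent inhibition against inhibitor concentration.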

Bacteria [3] = assay: Inhibition of bacterial ImiS expressed in Escherichia coli BL21 (DE3) at 20 uM using imipenem as substrate by spectrometry analysis relative to control
Procedure, shortened: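 Purified ImiS with imipenem (40 μM) in 30 mM Tris pH 7.0; inhibitor at 20 μM, DMSO below 0.5%. Hydrolysis followed at 300 nm by UV-vis; initial rates in triplicate, averaged. Percent inhibition = activity without inhibitor (100%) minus residual activity.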

Bacteria [4] = assay: Inhibition of bacterial L1 expressed in Escherichia coli BL21 (DE3) at 20 uM using cefazolin as substrate by spectrometry analysis relative to control
Procedure, shortened: (§1)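 Purified L1 or NDM-1; cefazolin (40 μM) substrate, hydrolysis monitored at 262 nm by UV-vis. Inhibitor at 20 μM. Initial rates with and without inhibitor measured in triplicate and averaged; percent inhibition = uninhibited activity (100%) minus residual activity.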

[5] = Mixed type inhibition of bacterial ImiS using varying levels of imipenem as substrate assessed as hydrolysis by Line weaver Burk plot analysis; parameters: species or system Bacteria
Procedure, shortened: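 Initial imipenem hydrolysis rates by ImiS at 20, 40, 60, 80 and 100 μM substrate, inhibitor at 0, 1, 5 and 10 μM; 300 nm read-out, triplicate. Mode assigned from Lineweaver–Burk plots; Ki from fits of initial velocity against substrate concentration at each inhibitor level.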

Bacteria [6] = assay: Inhibition of bacterial NDM-1 expressed in Escherichia coli BL21 (DE3) at 20 uM using cefazolin as substrate by spectrometry analysis relative to control
Procedure, shortened: as §1

Bacteria [7] = assay: Inhibition of beta-lactamase ImiS (unknown origin) in expressed Escherichia coli BL21 (DE3) assessed as potentiation of imipenem induced antibacterial activity by measuring imipenem MIC at 64 ug/ml incubated for 16 hrs by CLSI broth microdilution method (reference value: 16 ug/ml); details: dose 64.0 µg/ml
Procedure, shortened: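 E. coli BL21 (DE3) carrying pET26b-ImiS grown in MH broth to OD600 0.5, diluted to 1 × 10^5 CFU mL–1. CLSI broth dilution; imipenem serially diluted, inhibitor at 64 μg mL–1 stock.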

[8] = Cytotoxicity against mouse L929 cells assessed as cell viability up to 200 uM measured after 48 hrs by MTT assay; assay type: cell-based; details: read-out: Activity
Bacteria [9] = assay: Inhibition of bacterial ImiS expressed in Escherichia coli BL21 (DE3) by measuring hydrolysis of imipenem using imipenem as substrate preincubated for 3 hrs with enzyme followed by substrate addition by isothermal titration calorimetric method; details: dose microM 0.1-10, time 3.0 hrs
Procedure, shortened: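 ITC, single-injection mode, 25 °C, 30 mM Tris with 0.5% DMSO. ImiS (100 nM) preincubated 3 h with inhibitor (0–10 μM), then one 38 μL injection of imipenem (0.5 mM); stirring 750 rpm. Heat flow (dq/dt) recorded every 1 s until return to baseline.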

Mus musculus [10] = assay: In vivo inhibition of beta-lactamase ImiS (unknown origin) expressed in Escherichia coli BL21 (DE3) infected in Kunming mouse assessed as potentiation of meropenem-induced reduction in bacterial load in spleen at 10 mg/kg, ip administered after 2 hrs post infection and measured after 24 hrs; assay type: functional, organism-based
Procedure, shortened: (§2)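 Kunming mice (male and female, 20 ± 2 g), six per group, infected ip with 200 μL E. coli BL21 (DE3)-ImiS suspension (OD600 = 1.0). At 2 h, single ip dose: PBS, meropenem 10 mg kg–1, inhibitor 10 mg kg–1, or meropenem plus inhibitor (each 10 mg kg–1). Euthanized 24 h post-infection; 0.1 g spleen and liver homogenized in 1 mL PBS, serially diluted, plated on LB agar for cfu.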

Bacteria [11] = assay: Inhibition of bacterial ImiS expressed in Escherichia coli BL21 (DE3) at 10 uM using imipenem as substrate by spectrometry analysis relative to control
Procedure, shortened: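 Time and concentration dependence: ImiS incubated with inhibitor at 0.5, 1 or 5 μM over varying times, or over 0.01–10 μM for the inhibition curve; residual activity against imipenem measured spectrophotometrically at 300 nm in 30 mM Tris pH 7.0.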

Escherichia coli [12] = assay: In vivo antibacterial activity against Escherichia coli BL21(DE3) expressing ImiS infected in Kunming mouse assessed as reduction in bacterial load liver at 10 mg/kg, ip administered after 2 hrs post infection and measured after 24 hrs; assay type: functional, organism-based
Procedure, shortened: as §2

Mus musculus [13] = assay: In vivo antibacterial activity against Escherichia coli BL21 (DE3) expressing ImiS infected in Kunming mouse assessed as reduction in bacterial load spleen at 10 mg/kg, ip administered after 2 hrs post infection and measured after 24 hrs; assay type: functional, organism-based
Procedure, shortened: as §2

Mus musculus [14] = assay: In vivo inhibition of beta-lactamase ImiS (unknown origin) expressed in Escherichia coli BL21 (DE3) infected in Kunming mouse assessed as potentiation of meropenem-induced reduction in bacterial load in liver at 10 mg/kg, ip administered after 2 hrs post infection and measured after 24 hrs; assay type: functional, organism-based
Procedure, shortened: as §2

Escherichia coli [15] = assay: Antibacterial activity against Escherichia coli BL21 (DE3) assessed as inhibition of bacterial growth incubated for 16 hrs by CLSI broth microdilution method; assay type: functional

SMILES: COC(=O)c1ccc(C(=O)Nc2ccc(S(N)(=O)=O)cc2)cc1
- MIC (Bacteria [1]): 32 µg/mL
- IC50 [2]: 7.3 µM
- inhibition (Bacteria [3]): > 70%
- inhibition (Bacteria [4]): < 20%
- Ki [5]: 8 µM
- inhibition (Bacteria [6]): < 20%
- MIC (Bacteria [7]): 8 µg/mL

SMILES: NS(=O)(=O)c1ccc(NC(=O)CC(c2ccccc2)c2ccccc2)cc1
- MIC (Bacteria [1]): 32 µg/mL
- IC50 [2]: 4.1 µM
- inhibition (Bacteria [3]): > 70%
- inhibition (Bacteria [4]): < 20%
- inhibition (Bacteria [6]): < 20%
- MIC (Bacteria [7]): 8 µg/mL

SMILES: CC(C)(C)c1ccc(C(=O)Nc2ccccc2S(N)(=O)=O)cc1
- MIC (Bacteria [1]): 32 µg/mL
- IC50 [2]: 4.6 µM
- inhibition (Bacteria [3]): > 70%
- viability at 48 h [8]: > 80%
- inhibition (Bacteria [4]): < 20%
- inhibition (Bacteria [6]): < 20%
- MIC (Bacteria [7]): 8 µg/mL

SMILES: NS(=O)(=O)c1ccc(NC(=O)c2cccc([N+](=O)[O-])c2)cc1
- MIC (Bacteria [1]): 32 µg/mL
- IC50 [2]: 4.8 µM
- inhibition (Bacteria [3]): > 70%
- inhibition (Bacteria [4]): < 20%
- inhibition (Bacteria [6]): < 20%
- MIC (Bacteria [7]): 8 µg/mL

SMILES: CC(C)(C)c1ccc(C(=O)Nc2cccc(S(N)(=O)=O)c2)cc1
- MIC (Bacteria [1]): 16 µg/mL
- IC50 [2]: 0.23 µM
- inhibition (Bacteria [3]): > 70%
- inhibition (Bacteria [4]): < 20%
- inhibition (Bacteria [6]): < 20%
- MIC (Bacteria [7]): 4 µg/mL

SMILES: COC(=O)c1ccc(C(=O)Nc2cccc(S(N)(=O)=O)c2)cc1
- inhibition (Bacteria [9]): Dose-dependent effect
- inhibition (Mus musculus [10]): Active
- inhibition (Bacteria [11]): 92%
- MIC (Bacteria [1]): 16 µg/mL
- IC50 [2]: 0.11 µM
- Activity (Escherichia coli [12]): inactive
- inhibition (Bacteria [3]): 95%
- viability at 48 h [8]: > 80%
- inhibition (Bacteria [4]): < 20%
- Activity (Mus musculus [13]): inactive
- Ki [5]: 0.55 µM
- inhibition (Bacteria [6]): < 20%
- MIC (Bacteria [7]): 4 µg/mL
- inhibition (Mus musculus [14]): Active

SMILES: NS(=O)(=O)c1ccccc1NC(=O)c1ccc(Cl)cc1
- MIC (Bacteria [1]): 32 µg/mL
- IC50 [2]: 5.4 µM
- inhibition (Bacteria [3]): > 70%
- inhibition (Bacteria [4]): < 20%
- inhibition (Bacteria [6]): < 20%
- MIC (Bacteria [7]): 8 µg/mL

SMILES: NS(=O)(=O)c1cccc(NC(=O)c2ccccc2)c1
- MIC (Bacteria [1]): 16 µg/mL
- IC50 [2]: 0.15 µM
- inhibition (Bacteria [3]): > 70%
- inhibition (Bacteria [4]): < 20%
- inhibition (Bacteria [6]): < 20%
- MIC (Bacteria [7]): 4 µg/mL

SMILES: NS(=O)(=O)c1cccc(NC(=O)c2cccc(Br)c2)c1
- MIC (Bacteria [1]): 16 µg/mL
- IC50 [2]: 0.14 µM
- inhibition (Bacteria [3]): > 70%
- inhibition (Bacteria [4]): < 20%
- inhibition (Bacteria [6]): < 20%
- MIC (Bacteria [7]): 4 µg/mL

SMILES: NS(=O)(=O)c1ccc(NC(=O)c2cccc(Br)c2)cc1
- MIC (Bacteria [1]): 32 µg/mL
- IC50 [2]: 2.7 µM
- inhibition (Bacteria [3]): > 70%
- inhibition (Bacteria [4]): < 20%
- inhibition (Bacteria [6]): < 20%
- MIC (Bacteria [7]): 8 µg/mL

SMILES: NS(=O)(=O)c1cccc(NC(=O)c2ccc(Cl)cc2)c1
- MIC (Bacteria [1]): 16 µg/mL
- IC50 [2]: 0.44 µM
- inhibition (Bacteria [3]): > 70%
- viability at 48 h [8]: > 80%
- inhibition (Bacteria [4]): < 20%
- inhibition (Bacteria [6]): < 20%
- MIC (Bacteria [7]): 4 µg/mL

SMILES: NS(=O)(=O)c1ccc(NC(=O)c2ccc(C(F)(F)F)cc2)cc1
- MIC (Bacteria [1]): 32 µg/mL
- IC50 [2]: 9.3 µM
- inhibition (Bacteria [3]): > 70%
- inhibition (Bacteria [4]): < 20%
- inhibition (Bacteria [6]): < 20%
- MIC (Bacteria [7]): 8 µg/mL

SMILES: CC(C)(C)c1ccc(C(=O)Nc2ccc(S(N)(=O)=O)cc2)cc1
- MIC (Bacteria [1]): 32 µg/mL
- IC50 [2]: 3.3 µM
- inhibition (Bacteria [3]): > 70%
- inhibition (Bacteria [4]): < 20%
- inhibition (Bacteria [6]): < 20%
- MIC (Bacteria [7]): 8 µg/mL

SMILES: NS(=O)(=O)c1ccc(NC(=O)c2ccccc2)cc1
- MIC (Bacteria [1]): 32 µg/mL
- IC50 [2]: 7.5 µM
- inhibition (Bacteria [3]): > 70%
- inhibition (Bacteria [4]): < 20%
- inhibition (Bacteria [6]): < 20%
- MIC (Bacteria [7]): 8 µg/mL

SMILES: NS(=O)(=O)c1ccc(NC(=O)c2ccc(O)cc2)cc1
- MIC (Bacteria [1]): 32 µg/mL
- IC50 [2]: 5.6 µM
- inhibition (Bacteria [3]): > 70%
- inhibition (Bacteria [4]): < 20%
- inhibition (Bacteria [6]): < 20%
- MIC (Bacteria [7]): 8 µg/mL

SMILES: NS(=O)(=O)c1cccc(NC(=O)c2cccc([N+](=O)[O-])c2)c1
- MIC (Bacteria [1]): 16 µg/mL
- IC50 [2]: 0.86 µM
- inhibition (Bacteria [3]): > 70%
- inhibition (Bacteria [4]): < 20%
- inhibition (Bacteria [6]): < 20%
- MIC (Bacteria [7]): 4 µg/mL

SMILES: CCN(CC)c1ccc2c(-c3ccccc3C(=O)Oc3ccc(S(N)(=O)=O)cc3)c3ccc(=[N+](CC)CC)cc-3oc2c1
- MIC (Bacteria [1]): 32 µg/mL
- IC50 [2]: 6.8 µM
- MIC (Bacteria [7]): 8 µg/mL

SMILES: C[C@@H](O)[C@H]1C(=O)N2C(C(=O)O)=C(SCCNC=N)C[C@H]12 [IMIPENEM ANHYDROUS]
- MIC (Escherichia coli [15]): 0.25 µg/mL (≈ 0.835 µM)

SMILES: NS(=O)(=O)c1ccc(NC(=O)c2ccc(Cl)cc2)cc1
- MIC (Bacteria [1]): 32 µg/mL
- IC50 [2]: 5.1 µM
- inhibition (Bacteria [3]): > 70%
- viability at 48 h [8]: > 80%
- inhibition (Bacteria [4]): < 20%
- inhibition (Bacteria [6]): < 20%
- MIC (Bacteria [7]): 8 µg/mL

SMILES: NS(=O)(=O)c1cccc(NC(=O)CCc2ccccc2)c1
- MIC (Bacteria [1]): 16 µg/mL
- IC50 [2]: 0.16 µM
- inhibition (Bacteria [3]): > 70%
- inhibition (Bacteria [4]): < 20%
- inhibition (Bacteria [6]): < 20%
- MIC (Bacteria [7]): 4 µg/mL

SMILES: NS(=O)(=O)c1ccc(NC(=O)CCc2ccccc2)cc1
- MIC (Bacteria [1]): 32 µg/mL
- IC50 [2]: 3.5 µM
- inhibition (Bacteria [3]): > 70%
- inhibition (Bacteria [4]): < 20%
- inhibition (Bacteria [6]): < 20%
- MIC (Bacteria [7]): 8 µg/mL

SMILES: NS(=O)(=O)c1cccc(NC(=O)c2ccc(C(F)(F)F)cc2)c1
- MIC (Bacteria [1]): 16 µg/mL
- IC50 [2]: 0.31 µM
- inhibition (Bacteria [3]): > 70%
- inhibition (Bacteria [4]): < 20%
- inhibition (Bacteria [6]): < 20%
- MIC (Bacteria [7]): 4 µg/mL
